Experimental data published in ChEMBL document CHEMBL4622881, “Design, synthesis and biological evaluation of novel pyrrolo[2,3-d]pyrimidine as tumor-targeting agents with selectivity for tumor uptake by high affinity folate receptors over the reduced folate carrier” (Bioorg Med Chem, 2020).

Experiments:
[1] = Inhibition of GARFTase in Chinese Hamster PC43-10 cells expressing human RFC assessed as reduction in cell growth after 96 hrs by Cell-Titer Blue assay; details: Cricetulus griseus, PC43-10, 96 h
Summary of the method: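 PC43-10 (RFC) or R2/PCFT4 (PCFT) CHO, grown in α-MEM + 10% bovine calf serum + G418 (1 mg/mL). ~2000 cells/well exposed to 0–1000 nM drug in folate-free RPMI 1640 with 10% dialyzed FBS and 25 nM leucovorin for 96 h. Viability by Cell-Titer Blue fluorescence; IC50 as 50% growth inhibition relative to drug-free cells; mean of 5–16 experiments.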

[2] = species: Cricetulus griseus; test: Potency index, ratio of (2S)-2-[[4-[4-(2-amino-4-oxo-3,7-dihydropyrrolo[2,3-d]pyrimidin-6-yl)butyl]benzoyl]amino]pentanedioic acid IC50 to compound IC50 for GARFTase in Chinese Hamster RT16 cells expressing human FRalpha assessed as reduction in cell growth after 96 hrs by Cell-Titer Blue assay; assay type: cell-based
Summary of the method: (§1)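 CHO sublines from transporter-null R2 cells, expressing human FRβ (D4) or FRα (RT16), were kept in α-MEM with 10% calf serum and G418 (1 mg/mL). They were then moved to folate-free RPMI 1640 with 10% dialyzed FBS for 3 days. ~2000 cells/well were exposed to 0–1000 nM drug with 2 nM leucovorin for 96 h, ± 200 nM folic acid, and read by Cell-Titer Blue fluorescence. IC50 is 50% growth loss versus untreated cells; index is reference IC50 over compound IC50.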

[3] = Inhibition of GARFTase in Chinese Hamster MTXRII-OuaR2-4/RFC/FRalpha/PCFT-null R2 cells assessed as reduction in cell growth after 96 hrs by Cell-Titer Blue assay; assay type: cell-based; details: Cricetulus griseus, R2, 96 h
[4] = species: Cricetulus griseus; test: Potency index, ratio of (2S)-2-[[4-[4-(2-amino-4-oxo-3,7-dihydropyrrolo[2,3-d]pyrimidin-6-yl)butyl]benzoyl]amino]pentanedioic acid IC50 to compound IC50 for GARFTase in Chinese Hamster D4 cells expressing human FRbeta assessed as reduction in cell growth after 96 hrs by Cell-Titer Blue assay; assay type: cell-based; summary of the method: as §1
[5] = Inhibition of GARFTase in Chinese Hamster RT16 cells expressing human FRalpha assessed as reduction in cell growth after 96 hrs by Cell-Titer Blue assay; assay type: cell-based; details: Cricetulus griseus, RT16, 96 h
[6] = Inhibition of GARFTase in Chinese Hamster MTXRII-OuaR2-4 R2 cells expressing human PCFT assessed as reduction in cell growth after 96 hrs by Cell-Titer Blue assay; assay type: cell-based; details: Cricetulus griseus, R2, 96 h
[7] = Inhibition of GARFTase in Chinese Hamster D4 cells expressing human FRbeta assessed as reduction in cell growth after 96 hrs by Cell-Titer Blue assay; assay type: cell-based; details: Cricetulus griseus
[8] = target: T1, Trifunctional purine biosynthetic protein adenosine-3 (Homo sapiens) (UniProt P22102); test: Potency index, ratio of (2S)-2-[[4-[4-(2-amino-4-oxo-3,7-dihydropyrrolo[2,3-d]pyrimidin-6-yl)butyl]benzoyl]amino]pentanedioic acid IC50 to compound IC50 for GARFTase in human KB cells assessed as reduction in cell growth after 96 hrs by Cell-Titer Blue assay; assay type: cell-based
T1 sequence (whole entry): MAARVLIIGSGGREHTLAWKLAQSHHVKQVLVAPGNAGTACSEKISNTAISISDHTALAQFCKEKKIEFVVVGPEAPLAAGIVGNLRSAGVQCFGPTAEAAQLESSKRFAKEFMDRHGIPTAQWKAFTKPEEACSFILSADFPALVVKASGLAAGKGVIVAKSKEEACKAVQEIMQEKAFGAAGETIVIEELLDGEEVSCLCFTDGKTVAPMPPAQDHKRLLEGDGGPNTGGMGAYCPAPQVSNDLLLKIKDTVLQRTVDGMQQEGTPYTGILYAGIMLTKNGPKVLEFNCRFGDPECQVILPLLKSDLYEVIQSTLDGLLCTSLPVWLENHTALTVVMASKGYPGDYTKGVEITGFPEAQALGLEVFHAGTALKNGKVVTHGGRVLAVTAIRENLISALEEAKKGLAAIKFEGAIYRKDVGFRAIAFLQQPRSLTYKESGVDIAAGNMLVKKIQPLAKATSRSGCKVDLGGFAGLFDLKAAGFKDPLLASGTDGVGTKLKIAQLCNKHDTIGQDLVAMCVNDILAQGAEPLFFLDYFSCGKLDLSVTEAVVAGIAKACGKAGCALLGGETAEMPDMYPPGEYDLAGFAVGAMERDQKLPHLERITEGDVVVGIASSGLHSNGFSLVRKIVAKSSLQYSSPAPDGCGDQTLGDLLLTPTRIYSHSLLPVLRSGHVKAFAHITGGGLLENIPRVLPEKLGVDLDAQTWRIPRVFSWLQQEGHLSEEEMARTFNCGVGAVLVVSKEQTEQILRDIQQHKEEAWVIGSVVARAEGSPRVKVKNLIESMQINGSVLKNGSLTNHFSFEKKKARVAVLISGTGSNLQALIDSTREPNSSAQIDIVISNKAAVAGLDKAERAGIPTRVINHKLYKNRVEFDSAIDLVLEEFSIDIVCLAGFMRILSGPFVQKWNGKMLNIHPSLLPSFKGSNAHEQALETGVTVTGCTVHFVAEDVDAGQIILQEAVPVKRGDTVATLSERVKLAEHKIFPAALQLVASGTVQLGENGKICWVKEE
Summary of the method: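 KB human carcinoma cells, which express RFC, FRα and PCFT, were maintained in folate-free RPMI with 10% FBS. ~2000 cells/well were exposed to 0–1000 nM drug in folate-free RPMI 1640 with 10% dialyzed FBS and 2 nM leucovorin for 96 h, ± 200 nM folic acid. Viability was read by Cell-Titer Blue fluorescence. IC50 is 50% growth loss versus untreated cells; index is reference IC50 over compound IC50.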

| SMILES | IC50 [1] | Ratio IC50 [2] | IC50 [3] | Ratio IC50 [4] | IC50 [5] | IC50 [6] | IC50 [7] | Ratio IC50 [8] |
| --- | --- | --- | --- | --- | --- | --- | --- | --- |
| Nc1nc2[nH]c(CCCNc3ccc(C(=O)N[C@@H](CCC(=O)O)C(=O)O)cc3)cc2c(=O)[nH]1 | 670 nM | 3 | 697 nM | 6 | 1.76 nM | 235 nM | 1.51 nM | 2 |
| Nc1nc2[nH]c(CCCCc3ccc(C(=O)N[C@@H](CCC(=O)O)C(=O)O)cc3)cc2c(=O)[nH]1 | > 1000 nM |  | > 1000 nM |  |  |  |  |  |
| Nc1nc2[nH]c(CCCN(C=O)c3ccc(C(=O)N[C@@H](CCC(=O)O)C(=O)O)cc3)cc2c(=O)[nH]1 | > 1000 nM |  | > 1000 nM | 16 | 35.6 nM | 893 nM | 0.61 nM |  |
| CC(=O)N(CCCc1cc2c(=O)[nH]c(N)nc2[nH]1)c1ccc(C(=O)N[C@@H](CCC(=O)O)C(=O)O)cc1 | > 1000 nM |  | > 1000 nM |  | 57.2 nM | > 1000 nM | 12.8 nM |  |
| Nc1nc2[nH]c(CCNc3ccc(C(=O)N[C@@H](CCC(=O)O)C(=O)O)cc3)cc2c(=O)[nH]1 | 510 nM |  | > 1000 nM |  | 3.04 nM | 87.4 nM | 0.62 nM |  |
| Nc1nc2[nH]c(CCCc3ccc(C(=O)N[C@@H](CCC(=O)O)C(=O)O)cc3)cc2c(=O)[nH]1 | 649 nM |  | > 1000 nM |  |  |  |  |  |
| Nc1nc2[nH]c(CCCSc3ccc(C(=O)N[C@@H](CCC(=O)O)C(=O)O)cc3)cc2c(=O)[nH]1 | > 1000 nM | 2 | > 1000 nM | 16 | 2.56 nM | 593 nM | 0.6 nM | 6 |
| Nc1nc2[nH]c(CCCOc3ccc(C(=O)N[C@@H](CCC(=O)O)C(=O)O)cc3)cc2c(=O)[nH]1 | > 1000 nM |  | > 1000 nM | 2 | 4.6 nM | > 1000 nM | 5.6 nM |  |
| Nc1nc2[nH]c(CCCN(C(=O)C(F)(F)F)c3ccc(C(=O)N[C@@H](CCC(=O)O)C(=O)O)cc3)cc2c(=O)[nH]1 | > 1000 nM |  | > 1000 nM | 3 | 5.78 nM | 487 nM | 3.87 nM |  |
